Results: ChEMBL document CHEMBL1142136, “Contribution of target gene mutations and efflux to decreased susceptibility of Salmonella enterica serovar typhimurium to fluoroquinolones and other antimicrobials” (2007)
Values after ≈ are worked out from the molar mass of the structure shown.

Key:
Assay type in all cases: functional, Salmonella enterica subsp. enterica serovar Typhimurium
[1] = system: Salmonella typhimurium; test: Antimicrobial activity against Salmonella enterica serovar Typhimurium S21 tolC::Kan
In short: (§1)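 MICs by automated broth microdilution panels, interpreted to CLSI broth microdilution standards. Ciprofloxacin additionally tested by agar dilution across 0.0075 to 128 μg/ml. Quality control strains: E. coli ATCC 25922 and 35218, Enterococcus faecalis ATCC 29212, S. aureus ATCC 29213, P. aeruginosa ATCC 27853. Test strains are kanamycin-marked deletion mutants of ground-beef isolate S21.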

[2] = system: Salmonella typhimurium; test: Antimicrobial activity against Salmonella enterica serovar Typhimurium S21-1 gyrA+
In short: (§2)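 MICs measured by broth microdilution on the Sensititre automated system and interpreted by CLSI broth microdilution standards. Ciprofloxacin was also tested by agar dilution, widening the range to 0.0075–128 μg/ml. Quality control strains were E. coli ATCC 25922 and 35218, E. faecalis ATCC 29212, S. aureus ATCC 29213 and P. aeruginosa ATCC 27853.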

[3] = system: Salmonella typhimurium; test: Antimicrobial activity against Salmonella enterica serovar Typhimurium CHS18 gyrA+ with GyrA S38F mutation; in short: as §2
[4] = system: Salmonella typhimurium; test: Antimicrobial activity against Salmonella enterica serovar Typhimurium CS9 tolC::Kan with GyrA S83F, D87N, ParC S80I mutation; in short: as §2
[5] = system: Salmonella typhimurium; test: Antimicrobial activity against Salmonella enterica serovar Typhimurium CHS38 acrAB::Kan with GyrA D87G mutation; in short: as §2
[6] = system: Salmonella typhimurium; test: Antimicrobial activity against Salmonella enterica serovar Typhimurium CHS14 acrAB::Kan with GyrA D87G mutation; in short: as §2
[7] = system: Salmonella typhimurium; test: Antimicrobial activity against Salmonella enterica serovar Typhimurium CS9 with GyrA S83F, D87N, ParC S80I mutation; in short: as §2
[8] = system: Salmonella typhimurium; test: Antimicrobial activity against Salmonella enterica serovar Typhimurium S21-3 gyrA+ with ParC S80I mutation; in short: as §2
[9] = system: Salmonella typhimurium; test: Antimicrobial activity against Salmonella enterica serovar Typhimurium CS3 with GyrA S83F, D87N, ParC S80I mutation; in short: as §2
[10] = system: Salmonella typhimurium; test: Antimicrobial activity against Salmonella enterica serovar Typhimurium S21-3 acrAB::Kan with GyrA S83F, ParC S80I mutation; in short: as §2
[11] = system: Salmonella typhimurium; test: Antimicrobial activity against Salmonella enterica serovar Typhimurium S21-3 tolC::Kan with GyrA S83F, ParC S80I mutation; in short: as §2
[12] = system: Salmonella typhimurium; test: Antimicrobial activity against Salmonella enterica serovar Typhimurium S21-4 gyrA+ with ParC S80I mutation; in short: as §2
[13] = system: Salmonella typhimurium; test: Antimicrobial activity against Salmonella enterica serovar Typhimurium S21-3 with GyrA S83F, ParC S80I mutation; in short: as §2
[14] = system: Salmonella typhimurium; test: Antimicrobial activity against Salmonella enterica serovar Typhimurium S21-2 with GyrA S83F, ParC S80I mutation; in short: as §2
[15] = system: Salmonella typhimurium; test: Antimicrobial activity against Salmonella enterica serovar Typhimurium S21-1 tolC::Kan with GyrA S83F mutation; in short: as §2
[16] = system: Salmonella typhimurium; test: Antimicrobial activity against Salmonella enterica serovar Typhimurium S21-4 acrAB::Kan with GyrA S83F, ParC S80I mutation; in short: as §2
[17] = system: Salmonella typhimurium; test: Antimicrobial activity against Salmonella enterica serovar Typhimurium CS9 acrAB::Kan with GyrA S83F, D87N, ParC S80I mutation; in short: as §2
[18] = system: Salmonella typhimurium; test: Antimicrobial activity against Salmonella enterica serovar Typhimurium S21 acrAB::Kan; in short: as §1
[19] = system: Salmonella typhimurium; test: Antimicrobial activity against Salmonella enterica serovar Typhimurium CS3 acrAB::Kan with GyrA S83F, D87N, ParC S80I mutation; in short: as §2
[20] = system: Salmonella typhimurium; test: Antimicrobial activity against Salmonella enterica serovar Typhimurium S21-2 gyrA+ with ParC S80I mutation; in short: as §2
[21] = system: Salmonella typhimurium; test: Antimicrobial activity against Salmonella enterica serovar Typhimurium S21-4 tolC::Kan with GyrA S83F, ParC S80I mutation; in short: as §2
[22] = system: Salmonella typhimurium; test: Antimicrobial activity against Salmonella enterica serovar Typhimurium CS3 tolC::Kan with GyrA S83F, D87N, parC S80I mutation; in short: as §2
[23] = system: Salmonella typhimurium; test: Antimicrobial activity against Salmonella enterica serovar Typhimurium CHS14 gyrA+ with GyrA D87G mutation; in short: as §2
[24] = system: Salmonella typhimurium; test: Antimicrobial activity against Salmonella enterica serovar Typhimurium CHS38 tolC::Kan with GyrA D87G mutation; in short: as §2
[25] = system: Salmonella typhimurium; test: Antimicrobial activity against Salmonella enterica serovar Typhimurium CHS18 tolC::Kan with GyrA S38F mutation; in short: as §2
[26] = system: Salmonella typhimurium; test: Antimicrobial activity against Salmonella enterica serovar Typhimurium CS1 acrAB::Kan with GyrA S83F, D87N, ParC S80I mutation; in short: as §2
[27] = system: Salmonella typhimurium; test: Antimicrobial activity against Salmonella enterica serovar Typhimurium S21-2 acrAB::Kan with GyrA S83F, ParC S80I mutation; in short: as §2
[28] = system: Salmonella typhimurium; test: Antimicrobial activity against Salmonella enterica serovar Typhimurium S21-2 tolC::Kan with GyrA S83F, ParC S80I mutation; in short: as §2
[29] = system: Salmonella typhimurium; test: Antimicrobial activity against Salmonella enterica serovar Typhimurium CHS14 tolC::Kan with GyrA D87G mutant; in short: as §2
[30] = system: Salmonella typhimurium; test: Antimicrobial activity against Salmonella enterica serovar Typhimurium CHS38 with GyrA D87G mutation; in short: as §2
[31] = system: Salmonella typhimurium; test: Antimicrobial activity against Salmonella enterica serovar Typhimurium S21; in short: as §2
[32] = system: Salmonella typhimurium; test: Antimicrobial activity against Salmonella enterica serovar Typhimurium CS3 gyrA+ with GyrA S83F, D87N, ParC S80I mutation; in short: as §2
[33] = system: Salmonella typhimurium; test: Antimicrobial activity against Salmonella enterica serovar Typhimurium CHS38 gyrA+ with GyrA D87G mutation; in short: as §2
[34] = system: Salmonella typhimurium; test: Antimicrobial activity against Salmonella enterica serovar Typhimurium S21-1 GyrA S83F mutant; in short: as §2
[35] = system: Salmonella typhimurium; test: Antimicrobial activity against Salmonella enterica serovar Typhimurium S21 gyrA+; in short: as §2
[36] = system: Salmonella typhimurium; test: Antimicrobial activity against Salmonella enterica serovar Typhimurium CHS18 acrAB::Kan with GyrA S38F mutation; in short: as §2
[37] = system: Salmonella typhimurium; test: Antimicrobial activity against Salmonella enterica serovar Typhimurium CHS14 with GyrA D87G mutation; in short: as §2
[38] = system: Salmonella typhimurium; test: Antimicrobial activity against Salmonella enterica serovar Typhimurium CHS18 with GyrA S38F mutation; in short: as §2
[39] = system: Salmonella typhimurium; test: Antimicrobial activity against Salmonella enterica serovar Typhimurium CS1 tolC::Kan with GyrA S83F, D87N, ParC S80I mutation; in short: as §2
[40] = system: Salmonella typhimurium; test: Antimicrobial activity against Salmonella enterica serovar Typhimurium GyrA S21-1 acrAB::Kan with GyrA S83F mutation; in short: as §2
[41] = system: Salmonella typhimurium; test: Antimicrobial activity against Salmonella enterica serovar Typhimurium CS9 gyrA+ with GyrA S83F, D87N, ParC S80I mutation; in short: as §2
[42] = system: Salmonella typhimurium; test: Antimicrobial activity against Salmonella enterica serovar Typhimurium S21-4 with GyrA S83F, ParC S80I mutation; in short: as §2
[43] = system: Salmonella typhimurium; test: Antimicrobial activity against Salmonella enterica serovar Typhimurium CS1 with GyrA S83F, D87N, ParC S80I mutation; in short: as §2
[44] = system: Salmonella typhimurium; test: Antimicrobial activity against Salmonella enterica serovar Typhimurium CS1 gyrA+ with GyrA S83F, D87N, ParC S80I mutation; in short: as §2

Question: `O=C(O)c1cn(-c2ccc(F)cc2)c2cc(N3CCNCC3)c(F)cc2c1=O` [SARAFLOXACIN] was tested. Which MIC [1] did it give?
Answer: < 0.015 µg/mL

Question: What about the MIC [2] of the same molecule?
Answer: 0.03 µg/mL (≈ 0.0778 µM)

Question: What about the MIC [3] of the same molecule?
Answer: 0.06 µg/mL (≈ 0.156 µM)

Question: And the MIC [4]?
Answer: 4 µg/mL (≈ 10.4 µM)

Question: What about the MIC [5] of the same molecule?
Answer: 0.03 µg/mL (≈ 0.0778 µM)

Question: What about the MIC [6] of the same molecule?
Answer: < 0.015 µg/mL

Question: And the MIC [7]?
Answer: > 16 µg/mL

Question: And the MIC [8]?
Answer: 1 µg/mL (≈ 2.59 µM)

Question: What about the MIC [9] of the same molecule?
Answer: 16 µg/mL (≈ 41.5 µM)

Question: What about the MIC [10] of the same molecule?
Answer: 0.5 µg/mL (≈ 1.3 µM)

Question: What about the MIC [11] of the same molecule?
Answer: 0.5 µg/mL (≈ 1.3 µM)

Question: What about the MIC [12] of the same molecule?
Answer: 2 µg/mL (≈ 5.19 µM)

Question: What about the MIC [13] of the same molecule?
Answer: > 16 µg/mL

Question: And the MIC [14]?
Answer: 8 µg/mL (≈ 20.8 µM)

Question: What about the MIC [15] of the same molecule?
Answer: 0.12 µg/mL (≈ 0.311 µM)

Question: And the MIC [16]?
Answer: 0.5 µg/mL (≈ 1.3 µM)

Question: What about the MIC [17] of the same molecule?
Answer: 4 µg/mL (≈ 10.4 µM)

Question: And the MIC [18]?
Answer: < 0.015 µg/mL

Question: What about the MIC [19] of the same molecule?
Answer: 4 µg/mL (≈ 10.4 µM)

Question: And the MIC [20]?
Answer: 0.25 µg/mL (≈ 0.649 µM)

Question: What about the MIC [21] of the same molecule?
Answer: 0.5 µg/mL (≈ 1.3 µM)

Question: And the MIC [22]?
Answer: 4 µg/mL (≈ 10.4 µM)

Question: And the MIC [23]?
Answer: 0.03 µg/mL (≈ 0.0778 µM)

Question: And the MIC [24]?
Answer: < 0.015 µg/mL

Question: What about the MIC [25] of the same molecule?
Answer: 0.03 µg/mL (≈ 0.0778 µM)

Question: And the MIC [26]?
Answer: 4 µg/mL (≈ 10.4 µM)

Question: What about the MIC [27] of the same molecule?
Answer: 0.5 µg/mL (≈ 1.3 µM)

Question: What about the MIC [28] of the same molecule?
Answer: 0.5 µg/mL (≈ 1.3 µM)

Question: What about the MIC [29] of the same molecule?
Answer: < 0.015 µg/mL

Question: What about the MIC [30] of the same molecule?
Answer: 0.12 µg/mL (≈ 0.311 µM)

Question: And the MIC [31]?
Answer: 0.03 µg/mL (≈ 0.0778 µM)

Question: And the MIC [32]?
Answer: 0.06 µg/mL (≈ 0.156 µM)

Question: And the MIC [33]?
Answer: < 0.015 µg/mL

Question: And the MIC [34]?
Answer: 1 µg/mL (≈ 2.59 µM)

Question: And the MIC [35]?
Answer: 0.03 µg/mL (≈ 0.0778 µM)

Question: What about the MIC [36] of the same molecule?
Answer: 0.03 µg/mL (≈ 0.0778 µM)

Question: And the MIC [37]?
Answer: 0.25 µg/mL (≈ 0.649 µM)

Question: And the MIC [38]?
Answer: 0.25 µg/mL (≈ 0.649 µM)

Question: And the MIC [39]?
Answer: 4 µg/mL (≈ 10.4 µM)

Question: What about the MIC [40] of the same molecule?
Answer: 0.12 µg/mL (≈ 0.311 µM)

Question: What about the MIC [41] of the same molecule?
Answer: 0.03 µg/mL (≈ 0.0778 µM)

Question: What about the MIC [42] of the same molecule?
Answer: > 16 µg/mL

Question: And the MIC [43]?
Answer: 16 µg/mL (≈ 41.5 µM)

Question: What about the MIC [44] of the same molecule?
Answer: 0.06 µg/mL (≈ 0.156 µM)
